Reference: ChEMBL document CHEMBL1122721, “Synthesis and antiarrhythmic activity of new 1-[1-[2-[3-(alkylamino)-2-hydroxypropoxy]phenyl]vinyl]-1 H-imidazoles and related compounds” (J Med Chem, 1984)
“And” between values parts separate entries of the source, which are not always exact repeats. Equal entries are not always repeated.

Key:
Mus musculus [1] = assay: Compound was evaluated for ventricular tachycardia activity in perorally administered mice, 30 min before aconitine infusion, at a dose of 10 mg/kg; S=significant antiarrhythmic effect; type: functional, organism-based; set-up: dose 10 mg/kg; conditions: Heart
Procedure, shortened: (§1)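 Aconitine arrhythmia model in pentobarbital-anesthetized male mice (20-35 g). Test compound was given iv 3 min or po 30 min before continuous tail-vein infusion of aconitine (0.685 µg/min). Lead II ECG recorded; onset times of ventricular extrasystole (VES) and ventricular tachycardia (VT) were measured.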

Canis familiaris [2] = assay: Effect on ischemic arrhythmias was studied in dogs, by glass bead method. 10 mg/kg was administered perorally and percent sinus beats after compound administration, was reported.; type: functional, Canis lupus familiaris; conditions: route oral
Procedure, shortened: (§2)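 Conscious dogs with ischemic ventricular arrhythmias persisting for 24 h after a glass bead was inserted into a coronary artery. Compound was given iv or orally. Lead II ECG recorded continuously by telemetry. Percent sinus beats taken before and after dosing, plus duration of effect (min).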

[3] = target: Adrenergic receptor beta (Cavia porcellus); assay: Beta adrenergic receptor blocking activity measured by the chronotropic effect was determined 1 hr after pretreatment of the right atria in guinea pig
Canis familiaris [4] = assay: Effect on ischemic arrhythmias was studied in dogs, by glass bead method. 10 mg/kg was administered perorally and percent sinus beats before compound administration, was reported.; type: functional, Canis lupus familiaris; conditions: route oral; procedure, shortened: as §2
Canis familiaris [5] = assay: Effect on ischemic arrhythmias was studied in dogs. 3 mg/kg was injected intravenously and percent sinus beats before compound administration, was reported.; type: functional, Canis lupus familiaris; conditions: route intravenous; procedure, shortened: as §2
Canis familiaris [6] = species: Canis familiaris; assay: Duration of ischemic arrhythmias in dogs determined in minutes.
Mus musculus [7] = assay: Compound was evaluated for ventricular tachycardia activity in intravenously administered mice, 3 min before aconitine infusion, at a dose of 1 mg/kg; S=significant antiarrhythmic effect; type: functional, organism-based; set-up: dose 1 mg/kg; conditions: Heart; procedure, shortened: as §1
Canis familiaris [8] = assay: Effect on ischemic arrhythmias was studied in dogs. 3 mg/kg was injected intravenously and percent sinus beats after compound administration, was reported.; type: functional, Canis lupus familiaris; conditions: route intravenous; procedure, shortened: as §2
Mus musculus [9] = assay: Compound was evaluated for ventricular extrasystole activity, 3 min before aconitine infusion, at a dose of 1 mg/kg, intravenously administered in mice; S=significant antiarrhythmic effect; type: functional, organism-based; set-up: dose 1 mg/kg; conditions: Heart; procedure, shortened: as §1
Mus musculus [10] = assay: Compound was evaluated for ventricular extrasystole, 30 min before aconitine infusion, at a dose of 10 mg/kg, perorally administered in mice; S=significant antiarrhythmic effect; type: functional, organism-based; set-up: dose 10 mg/kg; conditions: Heart; procedure, shortened: as §1
[11] = target: Adrenergic receptor beta (Cavia porcellus); assay: Beta adrenergic receptor blocking activity measured by the inotropic effect was determined 1 hr after pretreament of the right atria in guinea pig
Cavia porcellus = species: Cavia porcellus; assay: Maximal follow rate showing the contractile frequencies of atria to electrical stimulation 10 min after incubation with right atria of guinea pig.; type: functional
Procedure, shortened: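 Isolated right atria driven by electrical stimulation (Dawes' method). Maximal follow rate, the highest contractile frequency the atria follow, measured as an index of refractory period 10 min after incubation with compound.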

Mus musculus [12] = assay: Compound was evaluated for ventricular tachycardia activity in intravenously administered mice, 3 min before aconitine infusion, at a dose of 3 mg/kg; S=significant antiarrhythmic effect; type: functional, organism-based; set-up: dose 3 mg/kg; conditions: Heart; procedure, shortened: as §1
Mus musculus [13] = assay: Compound was evaluated for ventricular extrasystole, 3 min before aconitine infusion, at a dose of 3 mg/kg, intravenously administered in mice; S=significant antiarrhythmic effect; conditions: Heart
Canis familiaris [14] = assay: Effect on ischemic arrhythmias was studied in dogs. 10 mg/kg was injected intravenously and percent sinus beats after compound administration, was reported.; type: functional, Canis lupus familiaris; conditions: route intravenous; procedure, shortened: as §2
Canis familiaris [15] = assay: Effect on ischemic arrhythmias was studied in dogs, by glass bead method. 60 mg/kg was administered perorally and percent sinus beats after compound administration, was reported.; type: functional, Canis lupus familiaris; conditions: route oral
Procedure, shortened: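 Conscious dogs; ventricular arrhythmias induced by inserting a glass bead into a coronary artery, with marked arrhythmias persisting for 24 h. Compound given orally. Lead II ECG recorded continuously by telemetry. Percent sinus beats measured before and after dosing, and duration of effect in min recorded.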

Mus musculus [16] = assay: Compound was evaluated for ventricular tachycardia activity in perorally administered mice, 30 min before aconitine infusion, at a dose of 30 mg/kg; S=significant antiarrhythmic effect; type: functional, organism-based; set-up: dose 30 mg/kg; conditions: Heart; procedure, shortened: as §1
Mus musculus [17] = assay: Compound was evaluated for ventricular extrasystole, 30 min before aconitine infusion, at a dose of 30 mg/kg, perorally administered in mice; S=significant antiarrhythmic effect; type: functional, organism-based; set-up: dose 30 mg/kg; conditions: Heart; procedure, shortened: as §1
Mus musculus [18] = assay: Compound was evaluated for ventricular extrasystole activity, 3 min before aconitine infusion, at a dose of 10 mg/kg, intravenously administered in mice; S=significant antiarrhythmic effect; type: functional, organism-based; set-up: dose 10 mg/kg; conditions: Heart; procedure, shortened: as §1
Canis familiaris [19] = assay: Effect on ischemic arrhythmias was studied in dogs, by glass bead method. 60 mg/kg was administered perorally and percent sinus beats before compound administration, was reported.; type: functional, Canis lupus familiaris; conditions: route oral; procedure, shortened: as §2
Canis familiaris [20] = assay: Effect on ischemic arrhythmias was studied in dogs. 10 mg/kg was injected intravenously and percent sinus beats before compound administration, was reported.; type: functional, Canis lupus familiaris; conditions: route intravenous; procedure, shortened: as §2
Mus musculus [21] = assay: Compound was evaluated for ventricular tachycardia activity in intravenously administered mice, 3 min before aconitine infusion, at a dose of 10 mg/kg; S=significant antiarrhythmic effect; type: functional, organism-based; set-up: dose 10 mg/kg; conditions: Heart; procedure, shortened: as §1
[22] = Lethal dose in mice (LD50) (following i.v. dosing); conditions: mouse, in vivo, iv
Mus musculus [23] = assay: Compound was evaluated for ventricular extrasystole activity, 3 min before aconitine infusion, at a dose of 3 mg/kg, intravenously administered in mice; S=significant antiarrhythmic effect; type: functional, organism-based; set-up: dose 3 mg/kg; conditions: Heart; procedure, shortened: as §1
Mus musculus [24] = assay: Compound was evaluated for ventricular extrasystole activity, 30 min before aconitine infusion, at a dose of 10 mg/kg, perorally administered in mice; S=significant antiarrhythmic effect; conditions: Heart
Mus musculus [25] = assay: Compound was evaluated for ventricular extrasystole activity, 3 min before aconitine infusion, at a dose of 30 mg/kg, intravenously administered in mice; S=significant antiarrhythmic effect; type: functional, organism-based; set-up: dose 30 mg/kg; conditions: Heart; procedure, shortened: as §1

Row | Structure (SMILES) | Activity (Mus musculus [1]) | pA2 [3] | Sinus beats (Canis familiaris [5]) [%] | Activity (Mus musculus [7]) | Sinus beats (Canis familiaris [8]) [%] | pA2 [11] | Decrease (Cavia porcellus) [%] | Activity (Mus musculus [12]) | Activity (Mus musculus [16]) | Activity (Mus musculus [17]) | LD50 [22] [mg/kg] | other results
1 | C=C(c1c(Cl)ccc(Cl)c1OCC(O)CNCC(C)C)n1ccnc1 (configuration not stated) | Anti-arrhythmic | 4.89 | 6.5 | Anti-arrhythmic | 94.5 | 5.81 | 34.9 |  |  |  |  | Sinus beats (Canis familiaris [2]): 44.8%; Sinus beats (Canis familiaris [4]): 9.9%; Duration (Canis familiaris [6]): 60 min and 180 min; Activity (Mus musculus [9]): Anti-arrhythmic; Activity (Mus musculus [10]): Anti-arrhythmic
2 | C=C(c1c(Cl)ccc(Cl)c1OCC(O)CNC(C)C)n1ccnc1 (configuration not stated) | Anti-arrhythmic | 4.86 | 5.8 |  | 88.9 | 5.29 | 45.7 | Anti-arrhythmic |  |  |  | Sinus beats (Canis familiaris [2]): 69.3%; Sinus beats (Canis familiaris [4]): 9.3%; Activity (Mus musculus [13]): Anti-arrhythmic
3 | C=C[C@H]1CN2CC[C@H]1C[C@@H]2[C@@H](O)c1ccnc2ccc(OC)cc12 [QUINIDINE] |  |  |  |  |  |  | 26.4 |  | Anti-arrhythmic | Anti-arrhythmic |  | Sinus beats (Canis familiaris [14]): 74.1%; Sinus beats (Canis familiaris [15]): 58.3%; Activity (Mus musculus [18]): Anti-arrhythmic; Sinus beats (Canis familiaris [19]): 4.2%; Sinus beats (Canis familiaris [20]): 14.1%; Activity (Mus musculus [21]): Anti-arrhythmic
4 | C=C(c1c(C)ccc(Cl)c1OCC(O)CNC(C)(C)C)n1ccnc1 (configuration not stated) | Anti-arrhythmic | 5.04 | 11.7 |  | 59.1 | 5.77 | 49.8 | Anti-arrhythmic |  |  | 29.5 | Duration (Canis familiaris [6]): 30 min; Activity (Mus musculus [10]): Anti-arrhythmic; Activity (Mus musculus [23]): Anti-arrhythmic
5 | C=C(c1c(C)c(C)cc(Cl)c1OCC(O)CNC(C)C)n1ccnc1 (configuration not stated) |  | 5.04 |  | Anti-arrhythmic |  | 5.96 | 29.8 |  | Anti-arrhythmic | Anti-arrhythmic | 15.5 | Activity (Mus musculus [9]): Anti-arrhythmic
6 | CC(C)N(CCC(C(N)=O)(c1ccccc1)c1ccccn1)C(C)C (configuration not stated) [DISOPYRAMIDE] |  |  |  |  |  |  | 15.7 |  | Anti-arrhythmic | Anti-arrhythmic | 30 | Sinus beats (Canis familiaris [14]): 88.4%; Sinus beats (Canis familiaris [15]): 66.2%; Activity (Mus musculus [18]): Anti-arrhythmic; Sinus beats (Canis familiaris [19]): 10.1%; Sinus beats (Canis familiaris [20]): 22.4%; Activity (Mus musculus [21]): Anti-arrhythmic
7 | C=C(c1ccc(Cl)c(Cl)c1OCC(O)CNC(C)C)n1ccnc1 (configuration not stated) |  | 4.52 |  |  |  | 4.9 |  | Anti-arrhythmic |  |  |  | Activity (Mus musculus [13]): Anti-arrhythmic
8 | C=C(c1cc(Cl)ccc1OCC(O)CNC(C)(C)C)n1cccn1 (configuration not stated) |  | 6.9 | 1.8 |  | 14.3 | 6.99 | 45.7 | Anti-arrhythmic |  |  | 32.5 | Activity (Mus musculus [24]): Anti-arrhythmic
9 | C=C(c1c(C)ccc(Cl)c1OCC(O)CNC(C)C)n1ccnc1 (configuration not stated) |  | 5.67 |  | Anti-arrhythmic |  | 5.55 |  |  | Anti-arrhythmic |  |  | Activity (Mus musculus [25]): Anti-arrhythmic
